Laboratory results: ChEMBL document CHEMBL3351917, “Structure-activity relationship study of 4EGI-1, small molecule eIF4E/eIF4G protein-protein interaction inhibitors” (Eur J Med Chem, 2014)
Where “and” joins values, the source holds several entries; their conditions need not be identical. Equal entries are not always repeated. Calls of active or inactive are those of the source. The calls are words filed in the database; no cut-off is given here.

Legend:
[1] = Retention time of the compound in 50 to 100% ACN/Water/0.1%TFA by RP-HPLC analysis; type: physicochemical; details: buffer
How it was run: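 RP-HPLC run with a 50 to 100% ACN/water/0.1% TFA gradient over 25 min; retention times and isomer ratios taken from the reaction mixture.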

[2] = Retention time of the compound in 0 to 100% ACN/Water/0.1%TFA by RP-HPLC analysis; type: physicochemical; details: buffer
How it was run: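 Reverse-phase HPLC, linear gradient 0 to 100% ACN/water/0.1% TFA over 25 min; isomer retention times and ratios measured in the reaction mixture.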

[3] = Retention time of the compound in 30 to 100% ACN/Water/0.1%TFA by RP-HPLC analysis; type: physicochemical; details: buffer
How it was run: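 Reverse-phase HPLC, 30 to 100% ACN/water/0.1% TFA gradient in 25 min; retention times and E/Z ratios determined on the reaction mixture.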

[4] = Retention time of the compound in 0 to 70% ACN/Water/0.1%TFA by RP-HPLC analysis; type: physicochemical; details: buffer
[5] = molecular target: T1, Eukaryotic translation initiation factor 4E (Homo sapiens, UniProt P06730); assay: Inhibition of eIF4E/eIF4G interaction in human CRL2813 cells assessed as increase in eIF4E/BP1 complex at 30 uM after 6 hrs by Western blotting analysis relative to control; type: cell-based
T1 sequence (P06730 whole entry): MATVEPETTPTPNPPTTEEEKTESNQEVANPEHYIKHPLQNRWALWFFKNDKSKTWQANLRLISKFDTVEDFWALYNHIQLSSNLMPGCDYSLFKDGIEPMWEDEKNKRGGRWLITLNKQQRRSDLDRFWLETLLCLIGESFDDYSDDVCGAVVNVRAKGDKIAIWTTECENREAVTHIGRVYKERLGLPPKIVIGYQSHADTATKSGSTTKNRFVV
How it was run: (§1)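 CRL-2813 melanoma cells incubated 6 h with 30 µM compound or DMSO vehicle, harvested, lysed by freeze-thaw; lysate bound to m7GTP-Sepharose 1 h at 4°C, beads washed, eluted with free m7GTP; retentate resolved by SDS-PAGE and immunoblotted for eIF4E, eIF4G (monoclonal) and 4E-BP1 (polyclonal). Blots quantified; mean of three independent pull-downs, error ±S.E.M.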

[6] = molecular target: T1, Eukaryotic translation initiation factor 4E; assay: Inhibition of eIF4E/eIF4G interaction in human CRL2813 cells assessed as reduction of eIF4E/eIF4G complex at 30 uM after 6 hrs by Western blotting analysis relative to control; type: cell-based; how it was run: as §1
[7] = molecular target: T1, Eukaryotic translation initiation factor 4E; assay: Binding affinity to human full length recombinant GST-tagged eIF4E expressed in Escherichia coli BL21(DE3) by intrinsic tryptophan fluorescence quenching method

Retention_time [1] | SMILES | further results
10.68 min | COc1ccc(C/C(=N/Nc2nc(-c3ccc(Cl)c(Cl)c3)cs2)C(=O)O)cc1[N+](=O)[O-] | –
14.28 min | O=C(O)/C(Cc1ccc(O)cc1)=N\Nc1nc(-c2ccc(Cl)c(Cl)c2)cs1 | Retention_time [2]: 18.74 min
– | O=C(O)/C(Cc1ccccc1[N+](=O)[O-])=N\Nc1nc(-c2ccc(N3CCCC3)cc2)cs1 (mixture of isomers) | Retention_time [3]: 8.828 min
– | [N-]=[N+]=Nc1ccc(-c2csc(N/N=C(/Cc3ccccc3[N+](=O)[O-])C(=O)O)n2)cc1 | Retention_time [3]: 13.435 min
7.23 min | O=C(O)/C(Cc1ccccc1[N+](=O)[O-])=N\Nc1nc(-c2ccc(-c3ccccc3)cc2)cs1 | –
– | Nc1ccc(-c2csc(N/N=C(/Cc3ccccc3[N+](=O)[O-])C(=O)O)n2)cc1 | Retention_time [4]: 12.98 min
15.54 min | O=C(O)/C(Cc1ccc(F)c([N+](=O)[O-])c1)=N/Nc1nc(-c2ccc(Cl)c(Cl)c2)cs1 | –
– | O=C(O)/C(Cc1ccc(C(=O)O)cc1[N+](=O)[O-])=N\Nc1nc(-c2ccc(Cl)c(Cl)c2)cs1 | Retention time [3]: 12.5 min
12.013 min | O=C(O)/C(Cc1ccccc1[N+](=O)[O-])=N/Nc1nc(-c2ccc(C3CCCCC3)cc2)cs1 | –
– | Nc1ccc(-c2csc(N/N=C(\Cc3ccccc3[N+](=O)[O-])C(=O)O)n2)cc1 | Retention_time [4]: 11.06 min
10.53 min | O=C(O)/C(Cc1ccc(C(F)(F)F)cc1)=N\Nc1nc(-c2ccc(Cl)c(Cl)c2)cs1 | –
8.4 min | O=C(O)/C(Cc1ccc(F)c([N+](=O)[O-])c1)=N\Nc1nc(-c2ccc(Cl)c(Cl)c2)cs1 | –
– | Nc1ccc(C/C(=N/Nc2nc(-c3ccc(Cl)c(Cl)c3)cs2)C(=O)O)cc1 | Retention_time [3]: 5.328 min
8.36 min | O=C(O)/C(Cc1cccc([N+](=O)[O-])c1)=N\Nc1nc(-c2ccc(Cl)c(Cl)c2)cs1 | –
9.437 min | O=C(O)/C(Cc1ccc(Cl)c([N+](=O)[O-])c1)=N/Nc1nc(-c2ccc(Cl)c(Cl)c2)cs1 | –
5.62 min | O=C(O)/C(Cc1ccc(C(=O)O)cc1)=N/Nc1nc(-c2ccc(Cl)c(Cl)c2)cs1 | –
13.69 min | O=C(O)/C(Cc1ccccc1[N+](=O)[O-])=N\Nc1nc(-c2ccc(Cl)c(Cl)c2)cs1 | –
– | O=C(O)/C(Cc1ccccc1[N+](=O)[O-])=N/Nc1nc(-c2ccc(Br)cc2)cs1 | Retention_time [3]: 10 min
7.82 min | O=C(O)/C(Cc1ccc(O)c([N+](=O)[O-])c1)=N\Nc1nc(-c2ccc(Cl)c(Cl)c2)cs1 | –
– | O=C(O)/C(Cc1ccccc1[N+](=O)[O-])=N\Nc1nc(-c2ccc(Br)cc2)cs1 | Retention_time [3]: 12.48 min
5.899 min | O=C(O)/C(Cc1ccccc1[N+](=O)[O-])=N\Nc1nc(-c2ccc3ccccc3c2)cs1 | –
– | O=C(O)/C(Cc1ccccc1[N+](=O)[O-])=N\Nc1nc(-c2ccc(C(=O)O)cc2)cs1 | Retention_time [4]: 16.77 min
8.7 min | O=C(O)/C(Cc1ccccc1)=N/Nc1nc(-c2ccc(Cl)c(Cl)c2)cs1 | –
15.08 min | Nc1ccc(C/C(=N/Nc2nc(-c3ccc(Cl)c(Cl)c3)cs2)C(=O)O)cc1[N+](=O)[O-] | inhibition [5]: Active; inhibition [6]: Active; Kd [7]: 5.01 µM; Retention_time [3]: 15.09 min
14.28 min | O=C(O)/C(Cc1ccc(O)cc1)=N/Nc1nc(-c2ccc(Cl)c(Cl)c2)cs1 | Retention_time [2]: 16.63 min
8.68 min | O=C(O)/C(Cc1ccccc1[N+](=O)[O-])=N/Nc1nc(-c2ccc(Cl)c(Cl)c2)cs1 | –

Retention_time [1] | SMILES | further results
12.32 min | O=C(O)/C(Cc1ccccc1[N+](=O)[O-])=N\Nc1nc(-c2ccc(N3CCOCC3)cc2)cs1 | –
– | O=C(O)/C(Cc1ccccc1[N+](=O)[O-])=N/Nc1nc(-c2ccccc2)cs1 | Retention_time [4]: 15.796 min and 16.484 min; Retention_time [2]: 15.8 min
– | Nc1ccc(C/C(=N\Nc2nc(-c3ccc(Cl)c(Cl)c3)cs2)C(=O)O)cc1[N+](=O)[O-] | Retention_time [3]: 12.3 min
8.01 min | O=C(O)/C(Cc1ccc([N+](=O)[O-])cc1)=N\Nc1nc(-c2ccc(Cl)c(Cl)c2)cs1 | –
– | O=C(O)/C(Cc1ccc(Br)cc1[N+](=O)[O-])=N/Nc1nc(-c2ccc(Cl)c(Cl)c2)cs1 | Retention_time [3]: 15.542 min
– | O=C(O)/C(Cc1ccc(C(=O)O)cc1[N+](=O)[O-])=N/Nc1nc(-c2ccc(Cl)c(Cl)c2)cs1 | Retention_time [3]: 11.814 min
10.59 min | O=C(O)/C(Cc1ccc(C(F)(F)F)cc1)=N/Nc1nc(-c2ccc(Cl)c(Cl)c2)cs1 | –
– | O=C(O)/C(Cc1ccccc1[N+](=O)[O-])=N\Nc1nc(-c2ccc(O)cc2)cs1 | Kd [7]: 36.6 µM; Retention_time [4]: 16.47 min
10.09 min | O=C(O)/C(Cc1ccc(Cl)cc1)=N\Nc1nc(-c2ccc(Cl)c(Cl)c2)cs1 | –
7.19 min | O=C(O)/C(Cc1cccc([N+](=O)[O-])c1)=N/Nc1nc(-c2ccc(Cl)c(Cl)c2)cs1 | –
7.82 min | O=C(O)/C(Cc1ccc(O)c([N+](=O)[O-])c1)=N/Nc1nc(-c2ccc(Cl)c(Cl)c2)cs1 | –
7.47 min | O=C(O)/C(Cc1ccc(F)cc1)=N/Nc1nc(-c2ccc(Cl)c(Cl)c2)cs1 | –
– | O=C(O)/C(Cc1ccccc1[N+](=O)[O-])=N/Nc1nc(-c2ccc(O)cc2)cs1 | Retention_time [4]: 16.48 min
7.92 min | O=C(O)/C(Cc1ccc(F)cc1)=N\Nc1nc(-c2ccc(Cl)c(Cl)c2)cs1 | –
7.27 min | O=C(O)/C(Cc1ccccc1[N+](=O)[O-])=N/Nc1nc(-c2ccc3ccccc3c2)cs1 | Retention_time [3]: 11.72 min
10.56 min | O=C(O)/C(Cc1ccccc1)=N\Nc1nc(-c2ccc(Cl)c(Cl)c2)cs1 | –
– | [N-]=[N+]=Nc1ccc(-c2csc(N/N=C(\Cc3ccccc3[N+](=O)[O-])C(=O)O)n2)cc1 | Retention_time [3]: 11.722 min
8.16 min | O=C(O)/C(Cc1ccc([N+](=O)[O-])cc1)=N/Nc1nc(-c2ccc(Cl)c(Cl)c2)cs1 | –
– | O=C(O)/C(Cc1ccccc1[N+](=O)[O-])=N\Nc1nc(-c2ccccc2)cs1 | Retention_time [4]: 12.958 min; Retention_time [2]: 16.98 min
15.082 min | O=C(O)/C(Cc1ccccc1[N+](=O)[O-])=N/Nc1nc(-c2ccc(N3CCOCC3)cc2)cs1 | –
9.449 min | O=C(O)/C(Cc1ccc(Cl)c([N+](=O)[O-])c1)=N\Nc1nc(-c2ccc(Cl)c(Cl)c2)cs1 | –
8.007 min | COc1ccc(C/C(=N\Nc2nc(-c3ccc(Cl)c(Cl)c3)cs2)C(=O)O)cc1[N+](=O)[O-] | –
8.13 min | O=C(O)/C(Cc1ccc(C(=O)O)cc1)=N\Nc1nc(-c2ccc(Cl)c(Cl)c2)cs1 | –
11.636 min | O=C(O)/C(Cc1ccccc1[N+](=O)[O-])=N\Nc1nc(-c2ccc(C3CCCCC3)cc2)cs1 | –
– | O=C(O)/C(Cc1ccccc1[N+](=O)[O-])=N/Nc1nc(-c2ccc(C(=O)O)cc2)cs1 | Retention_time [4]: 14.54 min
